Published values pooled from the literature.
Compare with care: the assays were run in different laboratories.
Target: Serine/threonine-protein kinase Chk1 (CHEK1, Homo sapiens, UniProt O14757)
Mode: inhibitor
Sequence (O14757 1-476, as in one of the studies): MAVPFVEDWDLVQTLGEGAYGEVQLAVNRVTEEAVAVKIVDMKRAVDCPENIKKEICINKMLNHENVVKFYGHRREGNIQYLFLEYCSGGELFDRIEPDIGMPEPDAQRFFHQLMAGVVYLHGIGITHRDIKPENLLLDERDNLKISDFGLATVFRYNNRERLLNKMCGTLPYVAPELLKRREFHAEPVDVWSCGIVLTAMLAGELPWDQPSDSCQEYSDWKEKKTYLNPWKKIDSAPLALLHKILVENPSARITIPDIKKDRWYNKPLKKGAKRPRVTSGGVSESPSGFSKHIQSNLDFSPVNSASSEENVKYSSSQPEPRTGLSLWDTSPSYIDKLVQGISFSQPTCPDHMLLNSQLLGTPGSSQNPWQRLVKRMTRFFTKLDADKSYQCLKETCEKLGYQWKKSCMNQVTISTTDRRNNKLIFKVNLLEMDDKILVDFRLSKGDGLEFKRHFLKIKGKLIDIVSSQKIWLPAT

SMILES	effect on	technique	cell line	concentration	inhibition [%]
CSc1nc(C)c(-c2ccnc(Nc3ccc(N4CCOCC4)cc3)c2)[nH]1	enzyme activity			10 µM	12.4
CN(C)C1CCN(CC#Cc2nn(C3CCCC3)c3nc(NCc4ccccc4)ncc23)C1 (stereo not drawn)	enzyme activity	FRET		10 µM	15
COc1cc2ncnc(Nc3ccc(Oc4ccccc4)cc3C)c2cc1OC	enzyme activity			1 µM	6
Cc1ccc(Nc2nccc(N(C)c3ccc4c(C)n(C)nc4c3)n2)cc1S(N)(=O)=O	enzyme activity			10 µM	-6
CCN1CCN(Cc2ccc(NC(=O)c3ccc(C)c(/C=C/c4cnc5[nH]ccc5c4OC)c3)cc2C(F)(F)F)CC1	target engagement in cells	chemoproteomics	A-375	0.5 µM	-126
CNCc1ccc(-c2cc(-c3nc(-c4ccc(S(=O)(=O)C(C)C)cc4)cnc3N)on2)cc1	enzyme activity			2 µM	52
COc1cccc2c(NCc3ccccc3)nc(-n3c(N)nc4ccccc43)nc12	target engagement in cells	chemoproteomics		20 mM	-4.2
CCN1CCN(Cc2ccc(NC(=O)c3ccc(C)c(Oc4ccnc5[nH]ccc45)c3)cc2C(F)(F)F)CC1	target engagement in cells	chemoproteomics	A-375	50 nM	-156
CNC(=O)c1cc(Oc2ccc(NC(=O)Nc3ccc(Cl)c(C(F)(F)F)c3)cc2)ccn1	enzyme activity			10 µM	-27
O=C(CSc1nc2nccnc2c(=O)n1CCc1ccccc1)Nc1nccs1	enzyme activity			10 µM	-11
c1ccc(CNc2nc(N3CCOc4ccccc43)nc3c2CCCC3)cc1	target engagement in cells	chemoproteomics		20 mM	-3.2
CNc1cccc2cc(C(=O)Nc3ccc(C(=O)O)cc3)c(=O)[nH]c12	enzyme activity			10 µM	-1.6
